For orientation: MBC means the lowest tested concentration that kills the bacteria rather than only halting them. High values mean less potent killing, low ones more potent killing. The term MIC denotes the smallest concentration in the dilution series that meets the test's criterion for growth inhibition. The low end stands for greater potency, the high end for weaker potency.

Data set [1] has as its system Mycobacterium tuberculosis. Nature of the data set: Antimycobacterial activity against Mycobacterium tuberculosis H37Ra ATCC 25177 by microbroth dilution method. The class given is functional. The essentials:
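M. tuberculosis H37Ra (ATCC 25177) colonies suspended in Middlebrook 7H9 broth to 1.0 McFarland, diluted tenfold, mixed 1:1 with twofold compound dilutions (DMSO stocks; final 256 to 1 µg/mL). Growth was checked by Kinyoun acid-fast smear. MIC = lowest concentration giving complete inhibition.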
A general note: Broth dilution looks for growth in wells or tubes with falling amounts of substance.

The next data set concerns L929. In words: Cytotoxicity against mouse L929 cells at 0.1 mM after 24 hrs by MTT assay. Conditions: l929, 24 h, 100 µM. The class given is cell-based. The essentials:
(§1)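 L929 mouse fibroblasts seeded at 3 × 10³ cells/well in 100 µl medium; cell-free medium wells as controls. Exposed to compounds at 10^-4 M for 24 h. Viable cells quantified by MTT with absorbance read at 570 nm. Viability given as percent of absorbance of unexposed cells. Each experiment repeated three times.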
A general note: Tetrazolium assays rely on reduction of a dye to a coloured formazan, in cell work by metabolically active cells.

Data set [2] can be described thus: Cytotoxicity against mouse L929 cells at 0.1 mM assessed as cell viability after 24 hrs by MTT assay. The settings on record: read-out: Activity. The class given is cell-based. The essentials:
as §1

≈ marks a conversion by molar mass, not a printed value.

In data set [1], `CC(=O)NS(=O)(=O)c1ccc(N2C(=O)c3ccccc3C2=O)cc1` displayed an MBC of 256 µg/mL (≈ 743 µM) and an MIC of 256 µg/mL (≈ 743 µM). Further, in the data set with L929, the Activity result is “Non-toxic”.

As for `O=C(NS(=O)(=O)c1ccc(N2C(=O)c3ccccc3C2=O)cc1)c1ccccc1`, in data set [1], the MBC was 256 µg/mL (≈ 630 µM) and the minimal inhibitory concentration (MIC) stood at 128 µg/mL (≈ 315 µM). Besides, in the data set on L929, the Activity entry is “Non-toxic”.

Turning to `O=C1c2ccccc2C(=O)N1c1ccc(S(=O)(=O)Nc2nccs2)cc1`, in data set [1], the MBC amounted to 256 µg/mL (≈ 664 µM) and 256 µg/mL (≈ 664 µM) was the least that counted as inhibitory (MIC). In the data set on L929, the Activity result is on record as “Non-toxic”.

`CC(=O)NS(=O)(=O)c1ccc(N2C(=O)c3c(F)c(F)c(F)c(F)c3C2=O)cc1`: in data set [1], the MBC was determined as 128 µg/mL (≈ 307 µM) and the MIC worked out at 64 µg/mL (≈ 154 µM). Moreover, the Activity result with L929 is listed as “Non-toxic”.

As to `O=C(NS(=O)(=O)c1ccc(N2C(=O)c3c(F)c(F)c(F)c(F)c3C2=O)cc1)c1ccccc1`, in data set [1], the MBC stood at 128 µg/mL (≈ 268 µM) and the lowest concentration to inhibit growth (MIC) was 64 µg/mL (≈ 134 µM). For the same molecule, the Activity result with L929 is on record as “Non-toxic”.

With `O=C1c2c(F)c(F)c(F)c(F)c2C(=O)N1c1ccc(S(=O)(=O)Nc2ncccn2)cc1`, in data set [1], the minimum bactericidal concentration (MBC) was found to be 64 µg/mL (≈ 141 µM) and the MIC was 32 µg/mL (≈ 70.7 µM). In the data set on L929, the Activity entry is “Non-toxic”.

In data set [1], `Cc1cc(C)nc(NS(=O)(=O)c2ccc(N3C(=O)c4c(F)c(F)c(F)c(F)c4C3=O)cc2)n1` gave an MBC of 128 µg/mL (≈ 266 µM) and a minimal inhibitory concentration (MIC) of 32 µg/mL (≈ 66.6 µM). In addition, the Activity result in the data set with L929 is given as “Toxic”.

In data set [1], `O=C1c2c(F)c(F)c(F)c(F)c2C(=O)N1c1ccc(S(=O)(=O)Nc2nccs2)cc1` came in with a minimal bactericidal concentration (MBC) of 64 µg/mL (≈ 140 µM) and an MIC of 64 µg/mL (≈ 140 µM). The Activity entry in the data set with L929 is recorded as “Non-toxic”.

Take `Cc1cc(NS(=O)(=O)c2ccc(N3C(=O)c4c(F)c(F)c(F)c(F)c4C3=O)cc2)no1`: in data set [1], the minimal bactericidal concentration (MBC) worked out at 128 µg/mL (≈ 281 µM) and the MIC was determined as 32 µg/mL (≈ 70.3 µM). For the same molecule, in the data set on L929, the Activity entry is given as “Toxic”. For the same molecule, the viability at 24 h, 100 µM in data set [2] was less than 50%.

Turning to `Cc1ccnc(NS(=O)(=O)c2ccc(N3C(=O)c4c(F)c(F)c(F)c(F)c4C3=O)cc2)n1`, in data set [1], the minimal bactericidal concentration (MBC) was 256 µg/mL (≈ 549 µM) and the minimal inhibitory concentration (MIC) is 128 µg/mL (≈ 274 µM).

In the case of `COc1ncnc(NS(=O)(=O)c2ccc(N3C(=O)c4c(F)c(F)c(F)c(F)c4C3=O)cc2)c1OC`, in data set [1], the MBC was determined as 64 µg/mL (≈ 125 µM) and 32 µg/mL (≈ 62.5 µM) was the least that counted as inhibitory (MIC). The Activity result in the data set on L929 is recorded as “Toxic”. Also, the viability at 24 h, 100 µM in data set [2] was less than 50%.

`NNC(=O)c1ccncc1` [ISONIAZID] gave an MIC in data set [1] of less than 0.2 µg/mL.

Regarding `Nc1ccc(S(=O)(=O)NC(=O)c2ccccc2)cc1` [SULFABENZAMIDE], in data set [1], the minimal bactericidal concentration (MBC) amounted to 256 µg/mL (≈ 926 µM) and the minimum inhibitory concentration (MIC) was 32 µg/mL (≈ 116 µM).

In data set [1], `CC(=O)NS(=O)(=O)c1ccc(N)cc1` [SULFACETAMIDE] gave an MBC of 256 µg/mL (≈ 1190 µM) and an MIC of 64 µg/mL (≈ 299 µM).

In data set [1], `Nc1ccc(S(=O)(=O)Nc2ncccn2)cc1` [SULFADIAZINE] had an MBC of 128 µg/mL (≈ 511 µM) and an MIC of 8 µg/mL (≈ 32 µM).

`COc1ncnc(NS(=O)(=O)c2ccc(N)cc2)c1OC` [SULFADOXINE]: in data set [1], the MBC came to 256 µg/mL (≈ 825 µM) and it took 32 µg/mL (≈ 103 µM) to inhibit growth (MIC).

In data set [1], `Cc1ccnc(NS(=O)(=O)c2ccc(N)cc2)n1` [SULFAMERAZINE] returned a minimal bactericidal concentration (MBC) of 256 µg/mL (≈ 969 µM) and a minimum inhibitory concentration (MIC) of 32 µg/mL (≈ 121 µM).

For `Cc1cc(C)nc(NS(=O)(=O)c2ccc(N)cc2)n1` [SULFAMETHAZINE], in data set [1], the MBC was found to be 256 µg/mL (≈ 920 µM) and the lowest concentration to inhibit growth (MIC) was 32 µg/mL (≈ 115 µM).

Regarding `Cc1cc(NS(=O)(=O)c2ccc(N)cc2)no1` [SULFAMETHOXAZOLE], in data set [1], the minimum bactericidal concentration (MBC) amounted to 256 µg/mL (≈ 1010 µM) and the MIC was determined as 32 µg/mL (≈ 126 µM).

In data set [1], `Nc1ccc(S(=O)(=O)Nc2nccs2)cc1` [SULFATHIAZOLE] registered a minimal bactericidal concentration (MBC) of 16 µg/mL (≈ 62.7 µM) and a minimal inhibitory concentration (MIC) of 4 µg/mL (≈ 15.7 µM).

Turning to `O=C1CCC(N2C(=O)c3ccccc3C2=O)C(=O)N1` (stereo not drawn) [THALIDOMIDE], in data set [1], the MBC turned out to be 256 µg/mL (≈ 991 µM) and the lowest concentration to inhibit growth (MIC) was 128 µg/mL (≈ 496 µM).

(Values after ChEMBL document CHEMBL2046301, “Synthesis and antimycobacterial activity of some phthalimide derivatives” (Bioorg Med Chem, 2012).)
